# Bioassay records (PubChem)
# Shown are actives, neighbours in structure and some others; about 11% of the full set was active somewhere.
# D1 allo mod: allosterically modulates the human D1 dopamine receptor; 58,000 compounds, 5.9% hits; HEK293 D1, CRE-luciferase, dopamine EC30 potentiation; actives deviate in either direction; B-score at 10 µM; AID 641;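 active = luminescence count or its row- and column-corrected plate score outside the 99.7% band of the plate's sample wells, on either side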
# Htt clearance: compounds clearing mutant huntingtin protein. HeLa Exon1htt(103Q)mCFP, aggregate imaging; zero = plate's median compound well. AID 853. inhibition, % at 1.5 µM. 47,000 compounds, 0.42% hits;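 active = inhibition of aggregate fluorescence above about 70%, also judged a hit by eye on the cell image, limit read from the data, passing the limit was not always enough; inconclusive = no rule stated for this call; inactive = not judged a hit on image review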;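 also: cells exposed to compound for three days before fixation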
# SF-1 act: activates the human nuclear receptor SF-1 | CHO-K1 Gal4-SF-1 LBD luciferase reporter; % increase over DMSO SF-1-specific signal | Q13285 | activation, % at 10 µM | 65,000 compounds, 1.9% hits;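 active = activation above the mean activation of all tested compounds plus 3 SD, cut at about 50% in these data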
#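 Assay system: CHO-K1 cells co-transfected with Gal4 DBD–human SF-1 LBD, 5xGal4 luciferase reporter / Input: 4,000 cells per well / Incubation: 20 h compound exposure at 37 °C after 1 h cell settling / Detection: SteadyLite luciferase luminescence / Control set: DMSO negative control and −SF1 background wells / Replication: one test per compound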
# M1 antagonist: M1 muscarinic receptor (rat) antagonism. 64,000 compounds, 3.4% hits. AID 628. B-score at 10 µM. CHO-M1 cells, Fluo-4 calcium, ACh EC80 antagonist mode; hits give low values;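 active = calcium fluorescence response, raw or row-and-column corrected B-score, differing from the plate sample mean either way at a set confidence level, mostly lower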
# Target sequence (P08482 whole entry, looked up): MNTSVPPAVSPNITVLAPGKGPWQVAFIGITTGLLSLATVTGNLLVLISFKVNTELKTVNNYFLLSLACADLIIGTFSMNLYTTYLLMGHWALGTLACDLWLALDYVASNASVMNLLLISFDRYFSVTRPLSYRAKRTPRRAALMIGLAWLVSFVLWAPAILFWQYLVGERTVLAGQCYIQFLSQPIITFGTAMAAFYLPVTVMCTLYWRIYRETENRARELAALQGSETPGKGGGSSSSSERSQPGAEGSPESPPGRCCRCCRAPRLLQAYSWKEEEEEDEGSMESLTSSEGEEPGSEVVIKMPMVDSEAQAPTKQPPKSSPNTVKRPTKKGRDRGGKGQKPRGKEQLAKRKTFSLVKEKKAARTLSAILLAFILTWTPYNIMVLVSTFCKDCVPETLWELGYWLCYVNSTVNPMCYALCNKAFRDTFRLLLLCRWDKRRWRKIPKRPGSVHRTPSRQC
# RORA act: activators of human nuclear receptor RORA | P35398 | 65,000 compounds, 1.5% hits | CHO-K1 Gal4-RORA LBD luciferase reporter, luminescence; percent increase over mock-subtracted basal signal | activation, % at 10 µM;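 active = activation above the mean of all tested compounds plus 3 SD, cut at about 49% in these data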
# M1 ag: agonists of M1 muscarinic receptor | CHO-M1 cells, Fluo-4 calcium fluorescence, agonist mode; hits give high values | B-score at 10 µM | 64,000 compounds, 3% hits | AID 626;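 active = fluorescence rise, raw or as B-score row- and column-corrected plate score, outside the 99.7% band of its plate's samples, either direction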
# M1 antag confirm: M1 muscarinic receptor (rat) antagonism, confirmed | shares compounds with M1 antagonist | 1,700 compounds, 43% hits | CHO-M1 cells, Fluo-4 calcium, ACh EC80 antagonism; hits give low values | calcium response (max-min fluorescence) at 10 µM;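 active = calcium response below the same-plate mean of wells given acetylcholine alone at its 80%-effect dose, minus 3 SD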
# mGluR4 antag: selectivity test for M1 antagonists: human mGluR4 receptor; CHO-mGluR4 calcium flux, Fluo-4 fluorescence, glutamate EC80; hits give low values; AID 678; fluorescence response (max-min) at 10 µM; shares compounds with M1 antagonist; 1,700 compounds, 0.9% hits;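 active = fluorescence response below the plate's average for near-maximal glutamate wells, less 3 SD of those wells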;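 also: raw unnormalized fluorescence span taken in the window right after glutamate addition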
# D1 PAM confirm: confirmation of human D1 dopamine receptor allosteric modulators | luminescence at 10 µM | 2,200 compounds, 88% hits | shares compounds with D1 allo mod | HEK293 D1 CRE-luciferase, dopamine EC30 potentiation; hits give high values | AID 642;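 active = luminescence in either of two replicates above the same-plate mean plus 3 SD of the low-dose dopamine control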
# D1 no dopamine: D1 (human) signaling in absence of dopamine; shares compounds with D1 allo mod; HEK293 D1 CRE-luciferase, luminescence, no dopamine; hits give high values; luminescence at 10 µM; 1,900 compounds, 0.8% hits; AID 646; in the data active = luminescence above about 3900
# Isoprot counter: isoproterenol response counter-screen activity for D1 modulators; shares compounds with D1 allo mod; HEK293 D1 CRE-luciferase, isoproterenol EC30 counter-screen; calls only at 10 µM; 2,200 compounds, 63% hits; AID 647;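 active = luminescence in either replicate above plate mean of wells with a partly effective reference agonist dose plus 3 SD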;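 also: isoproterenol raises cAMP through native beta-adrenoceptor Gs so signal bypasses D1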
# Numbers stand for hits; i = inactive; ? = inconclusive; nt = no result shown; + = active, no number.
SMILES,D1 allo mod,Htt clearance,SF-1 act,M1 antagonist,RORA act,M1 ag,D1 PAM confirm,D1 no dopamine,Isoprot counter,others
COc1ccc(C2c3c(-c4cc(Cl)c(C)cc4O)n[nH]c3C(=O)N2Cc2cccnc2)cc1OC (stereo unspecified),4.27,nt,i,i,i,i,9304,nt,+,
O=C(Nc1cccnc1)c1cnn2cccnc12,4.6,nt,i,i,i,i,7304,i,+,
CC1(C)Cc2c(c(-c3ccco3)[nH]c(=O)c2C#N)CO1,4.25,nt,i,i,i,i,15660,i,+,
COc1cc2c(cc1OC)C(C)N(C(=O)c1cc3ccccc3o1)CC2 (stereo unspecified),15,nt,i,i,i,i,16968,i,+,
Cc1cc(NC(=O)c2ccoc2C)no1,nt,i,nt,nt,nt,nt,nt,nt,nt,
O=C(/C=C/c1c(Cl)cccc1Cl)n1cccn1,nt,i,nt,nt,nt,nt,nt,nt,nt,
CCCSc1nnc(-c2c[nH]c3ccccc23)n1CC,i,nt,i,i,i,i,nt,nt,nt,
Cc1cc(NC(=O)c2cnn3cccnc23)nn1CC(=O)Nc1cccnc1,i,i,i,i,i,i,nt,nt,nt,
COCC(C)NS(=O)(=O)c1ccc(NC(=O)C(Cc2ccccc2)NC(N)=O)cc1 (stereo unspecified),i,i,i,i,i,i,nt,nt,nt,
COc1ccccc1N1CCN(CC(=O)NCC2CCCO2)CC1 (stereo unspecified),nt,i,nt,nt,nt,nt,nt,nt,nt,
CCOC(=O)c1c(/N=C/N(C)C)sc(C(=O)OC)c1C,3.7,i,i,i,i,i,8988,nt,+,
COc1cc2c(cc1OC)C(C)N(C(=O)C1COc3ccccc3O1)CC2 (stereo unspecified),7.3,nt,i,i,i,i,19292,i,+,
Cc1cc(-c2ccc(F)cc2)nc2cc(C(N)=O)nn12,10,nt,i,i,i,i,15420,i,+,
Cc1ccc(-c2nnc3n2N=C(c2ccccc2)CS3)cc1,8.3,nt,i,i,i,i,21908,i,+,
CCN(CC)CCOc1c(Br)ccc2c1sc1nc3n(c(=O)c12)CCC3,2.7,nt,i,-11,i,i,8312,i,i,M1 antag confirm=130;mGluR4 antag=i
CCCn1nc(NC(=O)c2ccncc2)c2cc3ccccc3nc21,8.4,nt,i,i,i,i,12660,nt,+,
CCOC(=O)N1CCN(C(=O)CCC(=O)N2CCOc3ccc(C)cc32)CC1,i,i,i,i,i,i,nt,nt,nt,
C(=N\c1nccs1)/c1cccnc1,i,i,nt,i,nt,i,nt,nt,nt,
C=CCn1c(N2CCCCCC2)nc2c1c(=O)[nH]c(=O)n2C,6.4,i,i,i,i,i,12744,i,+,
CCOC(=O)c1nn(-c2ccccc2C)c(=O)c(C#N)c1C,3.1,nt,i,i,i,i,9504,nt,i,
CCOC(=O)c1cc2cc(F)ccc2nc1C,10,nt,i,i,i,i,12456,i,+,
Cc1[nH]c2ccccc2c1Cc1nnc(SCc2ccccc2)o1,nt,i,nt,nt,nt,nt,nt,nt,nt,
CC1(C)Cc2c(C#N)c(N3CCCC3)nc(-c3ccco3)c2CO1,5.33,nt,i,i,i,i,9980,i,i,
Nc1ncnc2oc(-c3ccco3)c(-c3ccco3)c12,10,i,i,i,i,i,19128,24288,+,
O=C(Nn1c(=S)[nH]c2ccccc2c1=O)c1ccncc1,i,i,i,i,i,i,nt,nt,nt,
SMILES,D1 allo mod,Htt clearance,SF-1 act,M1 antagonist,RORA act,M1 ag,D1 PAM confirm,D1 no dopamine,Isoprot counter,others
CC(C)Cn1c(-c2ccccc2)nc2ccccc2c1=O,nt,i,nt,nt,nt,nt,nt,nt,nt,
COCCCNC(CC(=O)Nc1ccccc1C(=O)OC)C(=O)O (stereo unspecified),i,nt,i,i,i,i,nt,nt,nt,
Cc1cc(C(=O)N2CCN(Cc3ccc4c(c3)OCO4)CC2)cs1,i,nt,i,i,i,i,nt,nt,nt,
COc1cccc(-n2nnnc2SCC(=O)c2cc(OC)ccc2OC)c1,4.18,nt,i,nt,i,nt,i,i,i,
COc1ccc(-n2nnnc2SCC(=O)Nc2cccc(C)n2)cc1OC,i,nt,i,i,i,i,nt,nt,nt,
O=C(O)c1ccc(COc2ccccc2Cl)cc1,i,i,i,i,i,i,nt,nt,nt,
Cc1cccc(C)c1NC(=O)C(c1cccs1)N(Cc1ccco1)C(=O)Cn1nnc2ccccc21 (stereo unspecified),i,nt,i,i,i,i,nt,nt,nt,
Cc1cc(=O)oc2cc(OC(C)C(=O)Nc3nccs3)ccc12 (stereo unspecified),4.6,i,i,i,i,i,12128,i,+,
CCN=C1SC(C(N)=O)CC(=O)N1CC (stereo unspecified),6.3,i,i,-15,i,i,10588,i,i,M1 antag confirm=i;mGluR4 antag=i
COc1nn(CC(=O)N2N=C(C(F)F)CC2(O)C(F)F)cc1[N+](=O)[O-] (stereo unspecified),nt,i,nt,nt,nt,nt,nt,nt,nt,
CC12CC(NC(=O)N1c1cccc(C(=O)N3CCN(c4ccccc4F)CC3)c1)c1ccccc1O2 (stereo unspecified),3.47,nt,i,i,i,i,i,i,i,
O=C1Nc2ccccc2C(O)(C(=O)NC2CC2)N1c1ccc(Cl)c(Cl)c1 (stereo unspecified),i,nt,i,i,i,i,nt,nt,nt,
CCSc1nnc(NC(=O)c2cccc(OCc3c(C)noc3C)c2)s1,i,nt,i,i,i,i,nt,nt,nt,
Cc1ccc(CC(=O)N2CCC(c3nc4c(nnn4Cc4ccccc4)c(=O)[nH]3)CC2)cc1,4.9,nt,i,i,i,i,i,i,i,
Clc1nc(NCc2cccnc2)nc(N2CCOCC2)n1,nt,i,nt,nt,nt,nt,nt,nt,nt,
CNc1nc(Sc2ccc(C)cc2)cc(C(F)(F)F)n1,nt,i,nt,nt,nt,nt,nt,nt,nt,
N#Cc1cc2c(nc1SCc1cccnc1)CCCC2,9.63,nt,i,i,i,i,12820,i,+,
Cc1ccc(Cl)c2c1NC(=O)C2(O)CC(=O)c1ccc(Br)cc1 (stereo unspecified),nt,i,nt,nt,nt,nt,nt,nt,nt,
Cc1nn(-c2ccccn2)c(C)c1Oc1ccccc1O,3.8,i,i,i,i,i,i,i,i,
CCOC(=O)c1[nH]c(C)c(/C(O)=C2\C(=O)C(=O)N(CCCN(C)C)C2c2cccnc2)c1C (stereo unspecified),i,nt,i,i,i,i,nt,nt,nt,
CCOC(=O)c1sc(NC(=O)CSc2nnc(C)s2)c(C(=O)OCC)c1C,6.1,nt,i,i,i,i,25484,i,+,
CCOC(=O)NC(NC(=O)OCC)C(=O)c1ccc(F)cc1,nt,i,nt,nt,nt,nt,nt,nt,nt,
